Assay results reported in ChEMBL document CHEMBL1150376, “Antitumor agents 260. New desmosdumotin B analogues with improved in vitro anticancer activity” (2008).
Converted amounts (≈) assume the structure as drawn. The source made the active and inactive calls. The calls are words filed in the database; no cut-off is given here.

Columns and labels:
Format in all cases: functional
KB [1] = test: Cytotoxicity against human KB cells by sulforhodamine B assay; settings: read-out: ED50 (the source's name)
Summary of the method: (§1)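 Cells grown in RPMI-1640 with 25 mM HEPES, 0.25% sodium bicarbonate, 10% FBS and 100 µg/mL kanamycin. Freshly trypsinized cells were seeded at 1500-7500 per well, and compounds were added from DMSO-diluted stock. After 3 days, attached cells were fixed with cold 50% TCA, stained with 0.4% SRB, and read at 562 nm. ED50 is the mean of ≥3 independent determinations.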

[2] = Cytotoxicity against human KB-VIN cells by sulforhodamine B assay; settings: KBVIN, read-out: ED50 (the source's name); summary of the method: as §1
[3] = Selectivity index, ratio of ED50 for human KB cells to ED50 for vincristine-resistant human KB-VIN cells
Summary of the method: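 The ratio uses ED50 values from the 3-day SRB assay run in parallel on KB and vincristine-resistant KB-VIN cells. For each line, ED50 is the concentration giving 50% reduction in 562 nm absorbance relative to untreated cells, averaged over ≥3 independent determinations.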

PC-3 = test: Cytotoxicity against human PC3 cells by sulforhodamine B assay; settings: for EC50: read-out: ED50 (the source's name); summary of the method: as §1
A549 = test: Cytotoxicity against human A549 cells by sulforhodamine B assay; settings: for EC50: read-out: ED50 (the source's name); summary of the method: as §1
MCF7 = test: Cytotoxicity against human MCF7 cells by sulforhodamine B assay; settings: read-out: ED50 (the source's name); summary of the method: as §1
HCT-8 = test: Cytotoxicity against human HCT8 cells by sulforhodamine B assay; settings: for EC50: read-out: ED50 (the source's name); summary of the method: as §1
KB [4] = test: Cytotoxicity against human KB cells at 20 ug/mL by sulforhodamine B assay

Row | Compound | EC50 (KB [1]) [µg/mL] | EC50 [2] [µg/mL] | Ratio ED50 [3] | EC50 (PC-3) [µg/mL] | EC50 (A549) [µg/mL] | EC50 (MCF7) [µg/mL] | EC50 (HCT-8) [µg/mL] | Activity (KB [4]) [%] | Activity (PC-3) | Activity (A549) | Activity (HCT-8)
1 | COC1=C(C)C(O)=C2C(=O)C=C(c3ccccc3)OC2C1(C)C (configuration not stated) | 38.5 (≈ 123 µM) | 23 (≈ 73.6 µM) | 1.7 |  |  |  |  |  |  |  | 
2 | CCC1=C(O)c2c(occ(-c3ccccc3)c2=O)C(CC)(CC)C1=O | 16 (≈ 47.3 µM) | 3.5 (≈ 10.3 µM) | 4.6 | > 20 | 18 (≈ 53.2 µM) | 10 (≈ 29.6 µM) | 12 (≈ 35.5 µM) |  |  |  | 
3 | CCc1ccc(-c2cc(=O)c3c(O)c(CC)c(O)c(CC)c3o2)cc1 | > 20 | 5 (≈ 14.8 µM) | >4 |  |  |  |  |  |  |  | 
4 | COC1=CC(O)=C2C(=O)C=C(c3ccccc3)OC2C1(C)C (configuration not stated) | 1.8 (≈ 6.03 µM) | 1.8 (≈ 6.03 µM) | 1 |  |  |  |  |  |  |  | 
5 | CC1=C(O)c2c(oc(-c3c(C)cc(C)cc3C)cc2=O)C(C)(C)C1=O [2,4,6-TRIMETHYL DESMOSDUMOTIN B] |  | 5.82 (≈ 17.2 µM) | >3.4 |  |  |  |  | <50 |  |  | 
6 | CCC1=C(O)c2c(oc(-c3cccc4ccccc34)cc2=O)C(CC)(CC)C1=O [2-(NAPHTHALEN-1-YL)-6,8,8-TRIETHYL DESMOSDUMOTIN B] | 0.6 (≈ 1.54 µM) | 0.3 (≈ 0.772 µM) | 2 | 0.4 (≈ 1.03 µM) | 0.6 (≈ 1.54 µM) | 0.2 (≈ 0.515 µM) | 0.4 (≈ 1.03 µM) |  |  |  | 
7 | CC1=C(O)c2c(oc(-c3cccc4ccccc34)cc2=O)C(C)(C)C1=O [2-(NAPHTHALEN-1-YL)DESMOSDUMOTIN B] | 0.51 (≈ 1.47 µM) | 0.16 (≈ 0.462 µM) | 3.2 | 0.5 (≈ 1.44 µM) | 0.6 (≈ 1.73 µM) | 0.6 (≈ 1.73 µM) | 0.4 (≈ 1.15 µM) |  |  |  | 
8 | CC1=C(O)c2c(oc(-c3ccccc3C)cc2=O)C(C)(C)C1=O [2-METHYL DESMOSDUMOTIN B] | 37.3 (≈ 120 µM) | 1.75 (≈ 5.64 µM) | 21.3 |  |  |  |  |  |  |  | 
9 | CC1=C(O)c2c(oc(-c3cc(C)cc(C)c3)cc2=O)C(C)(C)C1=O [3,5-DIMETHYL DESMOSDUMOTIN B] | 53 (≈ 164 µM) | 2.91 (≈ 8.97 µM) | 18.2 |  |  |  |  |  |  |  | 
10 | CCc1ccc(-c2cc(=O)c3c(o2)C(C)(C)C(=O)C(C)=C3O)cc1 [4-ETHYL DESMOSDUMOTIN B] | 20 (≈ 61.7 µM) | 1.54 (≈ 4.75 µM) | 13 |  |  |  |  |  |  |  | 
11 | CC1=C(O)c2c(oc(-c3ccc(C)cc3)cc2=O)C(C)(C)C1=O [4-METHYL DESMOSDUMOTIN B] | 22.5 (≈ 72.6 µM) | 1.09 (≈ 3.51 µM) | 20.7 |  |  |  |  |  |  |  | 
12 | CCC1=C(O)c2c(oc(-c3ccccc3)cc2=O)C(CC)(CC)C1=O [6,8,8-TRIETHYL DESMOSDUMOTIN B] | > 80 | 0.36 (≈ 1.06 µM) | >222 |  |  | > 20 |  |  | inactive | inactive | inactive
13 | CCC1=C(O)c2c(oc(-c3cc4ccccc4c4ccccc34)cc2=O)C(CC)(CC)C1=O [6,8,8-TRIETHYL-2-(PHENANTHREN-9-YL) DESMOSDUMOTIN B] | 5 (≈ 11.4 µM) | 4.3 (≈ 9.81 µM) | 1.2 | 6 (≈ 13.7 µM) | 8 (≈ 18.2 µM) | 4 (≈ 9.12 µM) | 5.6 (≈ 12.8 µM) |  |  |  | 
14 | CCC1=C(O)c2c(oc(-c3ccccc3C)cc2=O)C(CC)(CC)C1=O [6,8,8-TRIETHYL-2-METHYL DESMOSDUMOTIN B] | 18 (≈ 51.1 µM) | 0.1 (≈ 0.284 µM) |  |  |  |  |  |  |  |  | 
15 | CCC1=C(O)c2c(oc(-c3ccc(CC)cc3)cc2=O)C(CC)(CC)C1=O [6,8,8-TRIETHYL-4-ETHYL DESMOSDUMOTIN B] | 8 (≈ 21.8 µM) | 0.025 (≈ 0.0682 µM) | 320 |  |  |  |  |  |  |  | 
16 | CCC1=C(O)c2c(oc(-c3ccc(C)cc3)cc2=O)C(CC)(CC)C1=O [6,8,8-TRIETHYL-4-METHYL DESMOSDUMOTIN B] | 13.8 (≈ 39.2 µM) | 0.03 (≈ 0.0851 µM) | 460 | 18 (≈ 51.1 µM) | 16 (≈ 45.4 µM) | > 20 | 15 (≈ 42.6 µM) |  |  |  | 
17 | CCC1=C(OC)C(CC)(CC)C2OC(c3ccccc3)=CC(=O)C2=C1O (configuration not stated) [6,8,8-TRIETHYL-7-METHOXY DESMOSDUMOTIN B] | 20 (≈ 56.4 µM) | 15.5 (≈ 43.7 µM) | 1.3 |  |  |  |  |  |  |  | 
18 | CCCC1=C(O)c2c(oc(-c3ccccc3)cc2=O)C(CCC)(CCC)C1=O [6,8,8-TRIPROPYL DESMOSDUMOTIN B] | 4 (≈ 10.5 µM) | 0.63 (≈ 1.66 µM) | 6.4 |  |  |  |  |  |  |  | 
19 | CCCC1=C(OC)C(CCC)(CCC)C2OC(c3ccccc3)=CC(=O)C2=C1O (configuration not stated) [6,8,8-TRIPROPYL-7-METHOXY DESMOSDUMOTIN B] | 8.5 (≈ 21.4 µM) | 7 (≈ 17.7 µM) | 1.2 |  |  |  |  |  |  |  | 
20 | CCC1=C(O)c2c(oc(-c3ccccc3)cc2=O)C(C)(C)C1=O [6-ETHYL-8,8-DIMETHYL DESMOSDUMOTIN B] | > 20 | 0.6 (≈ 1.93 µM) | >33 |  |  |  |  |  |  |  | 
21 | CC1=C(O)C(C)(C)c2oc(-c3ccccc3)cc(=O)c2C1=O [DESMOTUMOTIN B] | > 40 | 2 (≈ 6.75 µM) | >20 |  | > 20 | > 20 |  |  | inactive |  | inactive
22 | CC[C@]1(O)C[C@H]2CN(CCc3c([nH]c4ccccc34)[C@@](C(=O)OC)(c3cc4c(cc3OC)N(C=O)[C@H]3[C@@](O)(C(=O)OC)[C@H](OC(C)=O)[C@]5(CC)C=CCN6CC[C@]43[C@@H]65)C2)C1 [VINCRISTINE] | 0.015 (≈ 0.0182 µM) | 7 (≈ 8.49 µM) | 0.002 | 0.01 (≈ 0.0121 µM) | 0.004 (≈ 0.00485 µM) | 0.01 (≈ 0.0121 µM) | 0.02 (≈ 0.0242 µM) |  |  |  | 
